According to the array DNA melting data of Ke et al. (doi:10.1101/2024.01.08.574731):

Columns and labels:
[1] = melting temperature; fluorescence melt of hairpins on a sequencing array, two-state fit, raised by 9.35 °C to match UV melts; details: sodium 0.088 M
How it was run: (§1)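 Library hairpins on a sequenced MiSeq flow cell carried annealed Cy3 and quencher oligos, and their Cy3 fluorescence was imaged in 50 mM Na-HEPES pH 8.0 with 25 mM NaCl, in 2.5 °C steps up to 60 °C. Signals were normalised to Cy3 before quenching and to control constructs. Melting temperature and folding enthalpy were obtained from bootstrapped two-state fits, combined by inverse-variance weighting across four replicates, and the fitted temperatures were then raised by 9.35 °C to match UV melts.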

[2] = folding enthalpy; higher = less favourable; fluorescence melt of hairpins on a sequencing array, two-state fit; details: sodium 0.088 M
How it was run: as §1

Sequence | Tm [1] | folding enthalpy [2]
GATCTTTTCTAAGATC ((((((....)))))) | 45.2 °C | -36.8 kcal/mol
GATGAACGAAAGTTAATC (((.(((....))).))) | 38.6 °C | -23.7 kcal/mol
GATGAACGAAAGTTATC (((.(((....)))))) | 28.4 °C | -11.1 kcal/mol
GATGAAGGAAACCTCATC (((((.(....).))))) | 36.1 °C | -24.7 kcal/mol
GATGACGAAAGTCAATC ((((((....))).))) | 43.7 °C | -16.2 kcal/mol
GATGACGGAAACATCATC (((((.(....).))))) | 34.8 °C | -31.2 kcal/mol
GATGAGGAAACTCATC ((((((....)))))) | 52.8 °C | -35 kcal/mol
GATGAGGGAAACCTCATC (((((((....))))))) | 58.4 °C | -39.6 kcal/mol
GATGAGGGAAACCTCGTC ((.((((....)))).)) | 47.9 °C | -22.3 kcal/mol
GATGATCCGAAAGGAATC (((..(((....)))))) | 34.7 °C | -14.3 kcal/mol
GATGATGGAAACACCATC ((((.((....)).)))) | 38.6 °C | -20.8 kcal/mol
GATGATGGAAACATCGTC ((.((((....)))).)) | 47.4 °C | -32.3 kcal/mol
GATGCACGAAAGTGAATC (((.(((....))).))) | 50.8 °C | -23.4 kcal/mol
GATGCAGGAAACTGCGTC ((.((((....)))).)) | 52.5 °C | -44.7 kcal/mol
GATGCCGAAAGGCAGATC ((((((....)))..))) | 52.2 °C | -15.6 kcal/mol
GATGCCGAAAGGCCGATC ((((((....)))..))) | 25.2 °C | -10.3 kcal/mol
GATGCCGAAAGGCTGATC ((((((....)))..))) | 36.6 °C | -9.91 kcal/mol
GATGCCGAAAGGCTTATC ((((((....)))..))) | 31.5 °C | -6.76 kcal/mol
GATGCCGGAAACGGTGTC ((..(((....)))..)) | 47.8 °C | -24.3 kcal/mol
GATGCGGGAAACCGCACC (.(((((....))))).) | 42.9 °C | -11.3 kcal/mol
GATGCTGGAAACAGCATC (((((((....))))))) | 66.9 °C | -41.2 kcal/mol
GATGGACGAAAGTCTATC (((.(((....))).))) | 52.9 °C | -30.9 kcal/mol
GATGGAGAAATCCATC ((((((....)))))) | 51 °C | -30 kcal/mol

Sequence | Tm [1] | folding enthalpy [2]
GATGGAGGAAACTCTATC (((.(((....))).))) | 37.8 °C | -24.4 kcal/mol
GATGGAGGAAACTCTGTC ((..(((....)))..)) | 29.1 °C | -21 kcal/mol
GATGGCACGAAAGTGATC (((..(((....)))))) | 27.2 °C | -12.9 kcal/mol
GATGGCCGAAAGGCAATC (((.(((....))).))) | 57.3 °C | -20.9 kcal/mol
GATGGCCGAAAGGCATC (((.(((....)))))) | 49.9 °C | -14.6 kcal/mol
GATGGCGAAAGCCTATC ((((((....))).))) | 44.3 °C | -12.7 kcal/mol
GATGGCGCGAAAGCGATC (((..(((....)))))) | 31.6 °C | -11 kcal/mol
GATGGCGGAAACGTCGTC ((.(.((....)).).)) | 45.4 °C | -29.6 kcal/mol
GATGGGGGAAACTCCATC (((((.(....).))))) | 49.2 °C | -32.9 kcal/mol
GATGGTGAAAACCATC ((((((....)))))) | 57.8 °C | -36.5 kcal/mol
GATGGTGGAAACACCACC (.(((((....))))).) | 44.6 °C | -13.6 kcal/mol
GATGGTGGAAACGCCATC (((((.(....).))))) | 53.4 °C | -44.2 kcal/mol
GATGTACGAAAGTAATC (((.(((....)))))) | 35.8 °C | -21.1 kcal/mol
GATGTAGGAAACTACACC (.(((((....))))).) | 31.8 °C | -17.8 kcal/mol
GATGTAGGAAACTATATC (((.(((....))).))) | 33.1 °C | -28.5 kcal/mol
GATGTCCCGAAAGGGATC (((..(((....)))))) | 33.6 °C | -9.1 kcal/mol
GATGTCCGAAAGGAATC (((.(((....)))))) | 31.5 °C | -13.5 kcal/mol
GATGTCGGAAACGACGTC ((.((((....)))).)) | 54.1 °C | -31.3 kcal/mol
GATGTCGGAAACGATATC (((.(((....))).))) | 46.6 °C | -48.3 kcal/mol
GATGTCGGAAACGATGTC ((..(((....)))..)) | 39.9 °C | -32.6 kcal/mol
GATGTGCGAAAGCAAATC (((.(((....))).))) | 46.6 °C | -23.3 kcal/mol
GATGTGCGAAAGCATATC (((.(((....))).))) | 54.2 °C | -32.6 kcal/mol
GATGTGGGAAACCATATC (((.(((....))).))) | 43.2 °C | -41.5 kcal/mol

Sequence | Tm [1] | folding enthalpy [2]
GATTAAGGAAACTTAATC (((((((....))))))) | 45.5 °C | -31.3 kcal/mol
GATTACGAAAGTAATATC ((((((....)))..))) | 38.6 °C | -22.1 kcal/mol
GATTACGAAAGTACATC ((((((....))).))) | 31.1 °C | -17.7 kcal/mol
GATTAGGGAAACCTAATC (((((((....))))))) | 50.3 °C | -45.1 kcal/mol
GATTATGGAAACATGATC (((.(((....))).))) | 35.5 °C | -32.8 kcal/mol
GATTCACGAAAGTGATC (((.(((....)))))) | 42.3 °C | -13.4 kcal/mol
GATTCAGAAATGAATC ((((((....)))))) | 46.7 °C | -25.8 kcal/mol
GATTCAGGAAACTGAACC (.(((((....))))).) | 31.4 °C | -17.4 kcal/mol
GATTCCCGAAAGGGCATC (((.(((....))).))) | 41.5 °C | -20.8 kcal/mol
GATTCCGAAAGGAAATC ((((((....))).))) | 41.5 °C | -21.4 kcal/mol
GATTCCGAAAGGAAGATC ((((((....)))..))) | 45.4 °C | -22.3 kcal/mol
GATTCCGAAAGGAATC ((((((....)))))) | 64.9 °C | -35.7 kcal/mol
GATTCCGAAAGGACAATC ((((((....)))..))) | 25.6 °C | -13.8 kcal/mol
GATTCCGAAAGGAGGATC ((((((....)))..))) | 30.4 °C | -11.2 kcal/mol
GATTCCGAAAGGATGATC ((((((....)))..))) | 31.8 °C | -21.8 kcal/mol
GATTCGGGAAACCGAATC (((((((....))))))) | 60.4 °C | -47.5 kcal/mol
GATTCGGGAAACCGGATC (((.(((....))).))) | 49.3 °C | -39.6 kcal/mol
GATTCGGGAAACTGAATC (((((.(....).))))) | 45 °C | -40.8 kcal/mol
GATTGACGAAAGTCTATC (((.(((....))).))) | 46.1 °C | -26.2 kcal/mol
GATTGAGGAAACTCAGTC ((.((((....)))).)) | 36.6 °C | -26.8 kcal/mol
GATTGCGAAAGCAATATC ((((((....)))..))) | 50.1 °C | -13.1 kcal/mol
GATTGCGAAAGCACATC ((((((....))).))) | 40.1 °C | -19.3 kcal/mol
GATTGCGAAAGCAGAATC ((((((....)))..))) | 35.4 °C | -13.8 kcal/mol

Sequence | Tm [1] | folding enthalpy [2]
GATTGCGGAAACGCAACC (.(((((....))))).) | 45.5 °C | -12.2 kcal/mol
GATTGGCGAAAGCCATC (((.(((....)))))) | 41.3 °C | -9.48 kcal/mol
GATTGGGGAAACCCAACC (.(((((....))))).) | 36.7 °C | -14.5 kcal/mol
GATTGGGGAAACCCAATC (((((((....))))))) | 61 °C | -41 kcal/mol
GATTGTGGAAACATAATC ((((.((....)).)))) | 36.1 °C | -27.3 kcal/mol
GATTGTGGAAACATGATC (((..((....))..))) | 31.2 °C | -18 kcal/mol
GATTTAGCGAAAGCTATC (((..(((....)))))) | 29.1 °C | -10.5 kcal/mol
GATTTAGGAAACTGAATC ((((.((....)).)))) | 33.1 °C | -26.4 kcal/mol
GATTTCGGAAACGGAATC ((((.((....)).)))) | 45 °C | -38.9 kcal/mol
GATTTTACGAAAGTAATC (((..(((....)))))) | 26.3 °C | -13.6 kcal/mol
GCAAAACGAAAGTTATGC (((.(((....))).))) | 45.8 °C | -28.9 kcal/mol
GCAAAACGAAAGTTGTGC (((.(((....))).))) | 49.1 °C | -34.2 kcal/mol
GCAAACCCGAAAGGGTGC (((..(((....)))))) | 51.7 °C | -17.5 kcal/mol
GCAAACCGAAAGGTGTGC (((.(((....))).))) | 57.3 °C | -37.6 kcal/mol
GCAAACGAAAGTTCATGC ((((((....)))..))) | 26 °C | -11.2 kcal/mol
GCAAACGAAAGTTCTGC ((((((....))).))) | 37.2 °C | -20.5 kcal/mol
GCAAACGAAAGTTGCTGC ((((((....)))..))) | 54.1 °C | -22.2 kcal/mol
GCAAACGAAAGTTGGTGC ((((((....)))..))) | 36.7 °C | -22.5 kcal/mol
GCAAACGAAAGTTGTTGC ((((((....)))..))) | 32.9 °C | -22.5 kcal/mol
GCAAACGAAAGTTTCTGC ((((((....)))..))) | 33.8 °C | -14.9 kcal/mol
GCAAACGAAAGTTTGTGC ((((((....)))..))) | 52.8 °C | -25.2 kcal/mol
GCAAACGAAAGTTTTTGC ((((((....)))..))) | 35.2 °C | -16.1 kcal/mol
